Test results from ChEMBL document CHEMBL1127359, “Synthetic laminin-like peptides and pseudopeptides as potential antimetastatic agents” (1994).
Square brackets hold non-standard residues; d marks the D form. Peptide text beside a SMILES is read from it. Phe(4-NH2) = Nc1ccc(C[C@H](N)C(=O)O)cc1; Phe(4-F) = N[C@@H](Cc1ccc(F)cc1)C(=O)O

Experiments:
Assay type in all cases: functional, cell-based
B16-F10 [1] = test: Antimetastatic activity against HT1080 and B16F10 cells in cell attachment assay; Low attachment activity
B16-F10 [2] = test: Antimetastatic activity against HT1080 and B16F10 cells in cell attachment assay; high attachment activity with about 70% of cells attached
B16-F10 [3] = test: Antimetastatic activity against HT1080 and B16F10 cells in cell attachment assay; high, but not maximal, attachment activity
In short: (§1)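 Peptide dissolved in water with a drop of acetic acid and dried overnight onto culture wells (amount given is quantity dried on plastic). Wells blocked with EMEM/3% BSA 30 min at 37 °C, then EMEM/0.02% BSA. HT-1080 or B16F10 cells (4 × 10⁴) added, 1 h at 37 °C, 5% CO₂. PBS wash; attached cells fixed, stained and counted (eight fields/well) or trypsinized and Coulter-counted; duplicate wells, mean ± SD.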

B16-F10 [4] = test: Antimetastatic activity against HT1080 and B16F10 cells in cell attachment assay; low attachment activity
B16-F10 [5] = test: Antimetastatic activity against HT1080 and B16F10 cells in cell attachment assay; Moderat attachment activity; in short: as §1
B16-F10 [6] = test: Antimetastatic activity against HT1080 and B16F10 cells in cell attachment assay; Moderate attachment activity; in short: as §1
B16-F10 [7] = test: Antimetastatic activity against HT1080 and B16F10 cells in cell attachment assay; moderate attachment activity; in short: as §1

## CC[C@H](C)[C@H](NC(=O)[C@@H](N)Cc1ccc(O)cc1)C(=O)NCC(=O)N[C@@H](CO)CN[C@@H](CCCN=C(N)N)C(N)=O
B16-F10 [1]
  Activity: Low attachment activity

## H-CYIGSRYIGSRYIGSR-NH2
B16-F10 [2]
  Activity: high attachment activity with about 70% of cells attached

## CC[C@H](C)[C@H](NC(=O)[C@@H](N)Cc1ccc(N)cc1)C(=O)NCC(=O)N[C@@H](CO)C(=O)N[C@@H](CCCN=C(N)N)C(N)=O (H-[Phe(4-NH2)]IGSR-NH2)
B16-F10 [3]
  Activity: high, but not maximal, attachment activity

## CC[C@H](C)[C@H](NC(=O)[C@@H](N)Cc1ccc(O)cc1)C(=O)NCCN[C@@H](CO)C(=O)N[C@@H](CCCN=C(N)N)C(N)=O
B16-F10 [4]
  Activity: low attachment activity

## H-FIGSR-NH2
B16-F10 [1]
  Activity: Low attachment activity

## CC[C@H](C)[C@H](NC[C@@H](N)Cc1ccc(O)cc1)C(=O)NCC(=O)N[C@@H](CO)C(=O)N[C@@H](CCCN=C(N)N)C(N)=O
B16-F10 [5]
  Activity: Moderat attachment activity

## CC[C@H](C)[C@@H](CNCC(=O)N[C@@H](CO)C(=O)N[C@@H](CCCN=C(N)N)C(N)=O)NC(=O)[C@@H](N)Cc1ccc(O)cc1
B16-F10 [4]
  Activity: low attachment activity

## CC[C@H](C)[C@H](NC(=O)[C@@H](N)Cc1ccc(F)cc1)C(=O)NCC(=O)N[C@@H](CO)C(=O)N[C@@H](CCCN=C(N)N)C(N)=O (H-[Phe(4-F)]IGSR-NH2)
B16-F10 [6]
  Activity: Moderate attachment activity

## CC[C@H](C)[C@H](NC(=O)[C@H](N)Cc1ccc(O)cc1)C(=O)NCC(=O)N[C@@H](CO)C(=O)N[C@@H](CCCN=C(N)N)C(=O)O [LAMININ]
B16-F10 [2]
  Activity: high attachment activity with about 70% of cells attached

## CC[C@H](C)[C@H](NC(=O)[C@@H](N)Cc1ccc(O)cc1)C(=O)NCC(=O)N[C@@H](CO)C(=O)N[C@@H](CCCN=C(N)N)C(N)=O
B16-F10 [1]
  Activity: Low attachment activity

## CC[C@H](C)[C@H](NC(=O)[C@H](N)Cc1ccc(O)cc1)C(=O)NCC(=O)N[C@@H](CO)C(=O)N[C@@H](CCCN=C(N)N)C(N)=O
B16-F10 [1]
  Activity: Low attachment activity

## CC[C@H](C)[C@@H](C(=O)NCC(=O)N[C@@H](CO)C(=O)N[C@@H](CCCN=C(N)N)C(N)=O)N(C=O)C[C@@H](N)Cc1ccc(O)cc1
B16-F10 [7]
  Activity: moderate attachment activity
